For one data set, the system named is UGT1A4*1. Kind of data set: Activity of UGT1A4*1 mutant (unknown origin) overexpressed in HEK293 cells assessed as enzyme-mediated glucuronidation after 1 hr by Eadie-Hofstee plot analysis. It is filed as ADME, cell-based. To be noted: human, HEK293 cells overexpressing UGT1A4*1. The essentials:
(§1)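 Tacrolimus at 25–750 μM was incubated 1 h and glucuronide was measured by LC-MS/MS. A kinetic model was fitted, and Vmax was adjusted for UGT1A4 protein content. Data are mean ± SD of triplicates from three independent experiments.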

Data set [1] is described as follows: Drug metabolism in human intestine assessed as glucuronidation after 1 hr by Eadie-Hofstee plot analysis. The format is ADME, tissue-based. Summed up: (§2)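 Pooled human intestine microsomes were incubated 1 h with tacrolimus at 25–750 μM. Glucuronide formation was measured by LC-MS/MS, and kinetic parameters came from a selected enzyme kinetic model fit. Data are mean ± SD of triplicate determinations from three independent experiments.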

The target of data set [2] is T1, UDP-glucuronosyltransferase 1A4 (Homo sapiens, UniProt P22310).
T1 sequence (P22310 whole entry): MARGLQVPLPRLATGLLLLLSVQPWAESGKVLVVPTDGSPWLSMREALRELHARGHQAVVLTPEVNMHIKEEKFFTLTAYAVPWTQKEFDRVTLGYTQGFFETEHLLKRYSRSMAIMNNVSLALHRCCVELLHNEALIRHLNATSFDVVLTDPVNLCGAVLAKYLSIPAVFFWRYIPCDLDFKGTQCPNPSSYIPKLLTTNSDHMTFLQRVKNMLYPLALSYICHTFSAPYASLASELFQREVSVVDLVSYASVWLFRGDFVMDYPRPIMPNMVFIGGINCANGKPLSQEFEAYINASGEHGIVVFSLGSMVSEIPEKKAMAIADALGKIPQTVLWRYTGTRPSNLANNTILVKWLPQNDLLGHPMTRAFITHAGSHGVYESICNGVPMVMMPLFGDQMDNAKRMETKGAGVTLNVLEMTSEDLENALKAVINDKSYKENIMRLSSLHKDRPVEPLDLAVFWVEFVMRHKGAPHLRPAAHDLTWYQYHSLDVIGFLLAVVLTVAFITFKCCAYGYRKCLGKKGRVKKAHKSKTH
As to the kind of experiment: Activity at human recombinant UGT1A4 assessed as enzyme-mediated tacrolimus glucuronide formation at 200 uM after 16 hrs by LC-MS analysis. It is filed as ADME. Summed up:
(§3)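 Microsomes from human liver, kidney and intestine, or from HEK293 cells overexpressing individual UGT1A or UGT2B enzymes, were prepared by differential centrifugation. They were incubated 16 h at 37°C with 200 μM tacrolimus. Tacrolimus glucuronide was detected by LC-MS/MS (C8 column, ammonium acetate/acetic acid–methanol gradient, positive electrospray), with CsA d4 as a marker.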

Data set [3] can be described thus: Activity of UGT1A4*4 mutant (unknown origin) overexpressed in HEK293 cells assessed as enzyme-mediated glucuronidation at 25 to 750 uM after 1 hr by Eadie-Hofstee plot analysis. The format is ADME, cell-based. To be noted: human, hek293, 1 h. The essentials:
as §1

A further data set relates to Liver microsome. As to the kind of experiment: Drug metabolism in human liver microsomes assessed as glucuronidation at 200 uM after 16 hrs by LC-MS analysis. The format is ADME. Summed up:
as §3
(In general: Liver microsomes are vesicles of endoplasmic reticulum, rich in cytochrome P450 enzymes.)

Data set [4] addresses T2, UDP-glucuronosyltransferase 2B7 (Homo sapiens, UniProt P16662).
T2 sequence (P16662 whole entry): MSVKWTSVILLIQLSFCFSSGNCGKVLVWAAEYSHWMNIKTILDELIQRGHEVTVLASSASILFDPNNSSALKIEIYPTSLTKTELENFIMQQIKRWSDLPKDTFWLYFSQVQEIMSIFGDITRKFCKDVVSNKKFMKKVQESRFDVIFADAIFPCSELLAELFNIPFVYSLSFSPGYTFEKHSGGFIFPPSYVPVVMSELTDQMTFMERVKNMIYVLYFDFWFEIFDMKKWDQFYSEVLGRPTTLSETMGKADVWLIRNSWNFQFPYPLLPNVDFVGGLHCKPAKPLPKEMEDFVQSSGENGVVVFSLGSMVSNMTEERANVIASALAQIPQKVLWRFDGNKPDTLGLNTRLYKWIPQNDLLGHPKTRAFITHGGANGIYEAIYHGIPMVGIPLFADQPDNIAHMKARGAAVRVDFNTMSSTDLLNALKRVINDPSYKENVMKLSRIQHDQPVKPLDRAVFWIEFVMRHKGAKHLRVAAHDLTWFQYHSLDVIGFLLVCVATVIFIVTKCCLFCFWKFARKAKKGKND
As to the kind of experiment: Drug metabolism in human kidney microsomes assessed as UGT2B7-mediated tacrolimus glucuronide formation at 200 uM after 16 hrs by LC-MS analysis. It is filed as ADME. The essentials: as §3

The target in data set [5] is UDP-glucuronosyltransferase 1A4 (Homo sapiens, UniProt P22310, P24T). As to the kind of experiment: Activity of UGT1A4*2 mutant (unknown origin) overexpressed in HEK293 cells assessed as enzyme-mediated glucuronidation at 25 to 750 uM after 1 hr by Eadie-Hofstee plot analysis. It is filed as ADME, cell-based. To be noted: hek293, 1 h. Summed up: as §1
UDP-glucuronosyltransferase 1A4 (Homo sapiens, UniProt P22310, P24T), sequence (P22310 whole entry P24T): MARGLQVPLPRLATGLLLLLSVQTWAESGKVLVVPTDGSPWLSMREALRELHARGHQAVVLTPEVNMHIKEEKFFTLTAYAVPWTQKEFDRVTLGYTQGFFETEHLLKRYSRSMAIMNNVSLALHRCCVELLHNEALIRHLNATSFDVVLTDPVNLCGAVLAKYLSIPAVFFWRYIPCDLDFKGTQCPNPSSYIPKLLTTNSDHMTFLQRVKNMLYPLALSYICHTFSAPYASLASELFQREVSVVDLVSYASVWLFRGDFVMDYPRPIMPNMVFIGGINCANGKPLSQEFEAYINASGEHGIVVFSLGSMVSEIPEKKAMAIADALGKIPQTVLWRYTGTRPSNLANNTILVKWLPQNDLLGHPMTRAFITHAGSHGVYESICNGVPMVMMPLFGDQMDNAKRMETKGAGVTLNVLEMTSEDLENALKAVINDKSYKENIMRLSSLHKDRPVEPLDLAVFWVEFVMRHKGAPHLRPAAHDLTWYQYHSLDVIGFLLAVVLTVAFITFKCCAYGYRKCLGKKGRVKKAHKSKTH
The test system of another data set is UGT1A4*4. Kind of data set: Activity of UGT1A4*4 mutant (unknown origin) overexpressed in HEK293 cells assessed as enzyme-mediated glucuronidation after 1 hr by Eadie-Hofstee plot analysis. It is filed as ADME, cell-based. To be noted: human, HEK293 cells overexpressing UGT1A4*4. Summed up: as §1
Data set [6] deals with UDP-glucuronosyltransferase 1A4 (Homo sapiens, UniProt P22310, L48V). As to the kind of experiment: Activity of UGT1A4*3 mutant (unknown origin) overexpressed in HEK293 cells assessed as enzyme-mediated glucuronidation at 25 to 750 uM after 1 hr by Eadie-Hofstee plot analysis. Conditions: hek293, 1 h. It is filed as ADME, cell-based. The essentials: as §1
UDP-glucuronosyltransferase 1A4 (Homo sapiens, UniProt P22310, L48V), sequence (P22310 29-534 L48V limits assumed): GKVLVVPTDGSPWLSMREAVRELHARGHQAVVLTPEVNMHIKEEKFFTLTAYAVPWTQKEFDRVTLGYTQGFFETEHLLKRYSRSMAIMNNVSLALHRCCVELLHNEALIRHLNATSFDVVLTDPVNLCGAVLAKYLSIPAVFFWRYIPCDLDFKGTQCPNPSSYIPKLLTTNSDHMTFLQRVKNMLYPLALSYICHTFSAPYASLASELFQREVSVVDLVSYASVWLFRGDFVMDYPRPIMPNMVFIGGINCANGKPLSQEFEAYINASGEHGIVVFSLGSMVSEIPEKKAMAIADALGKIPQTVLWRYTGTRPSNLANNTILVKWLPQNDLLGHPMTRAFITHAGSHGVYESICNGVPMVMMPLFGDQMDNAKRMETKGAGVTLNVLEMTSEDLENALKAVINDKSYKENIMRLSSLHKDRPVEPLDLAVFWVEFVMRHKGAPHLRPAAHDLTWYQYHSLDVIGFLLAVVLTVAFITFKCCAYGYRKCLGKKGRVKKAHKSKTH
Data set [7] in a line: Drug metabolism in human intestine assessed as glucuronidation at 25 to 750 uM after 1 hr by Eadie-Hofstee plot analysis. It is filed as ADME, tissue-based. Summed up: as §2
Data set [8] in a line: Activity of UGT1A4*1 mutant (unknown origin) overexpressed in HEK293 cells assessed as enzyme-mediated glucuronidation at 25 to 750 uM after 1 hr by Eadie-Hofstee plot analysis. It is filed as ADME, cell-based. Conditions: human, hek293, 1 h. The essentials: as §1
Data set [9] can be described thus: Drug metabolism in human intestine microsomes assessed as glucuronidation at 200 uM after 16 hrs by LC-MS analysis. It is filed as ADME. Summed up: as §3
Data set [10] concerns C=CC[C@@H]1/C=C(\C)C[C@H](C)C[C@H](OC)[C@H]2O[C@@](O)(C(=O)C(=O)N3CCCC[C@H]3C(=O)O[C@H](/C(C)=C/[C@@H]3CC[C@@H](O)[C@H](OC)C3)[C@H](C)[C@@H](O)CC1=O)[C@H](C)C[C@@H]2OC. As to the kind of experiment: Activity of UGT1A4*3 mutant (unknown origin) overexpressed in HEK293 cells assessed as enzyme-mediated glucuronidation after 1 hr by Eadie-Hofstee plot analysis. It is filed as ADME, cell-based, Homo sapiens. The essentials:
as §1

Data set [11] shares this test system. Kind of data set: Activity of UGT1A4*2 mutant (unknown origin) overexpressed in HEK293 cells assessed as enzyme-mediated glucuronidation after 1 hr by Eadie-Hofstee plot analysis. The format is ADME, cell-based, Homo sapiens. The essentials:
as §1

Consider `C=CC[C@@H]1/C=C(\C)C[C@H](C)C[C@H](OC)[C@H]2O[C@@](O)(C(=O)C(=O)N3CCCC[C@H]3C(=O)O[C@H](/C(C)=C/[C@@H]3CC[C@@H](O)[C@H](OC)C3)[C@H](C)[C@@H](O)CC1=O)[C@H](C)C[C@@H]2OC` [TACROLIMUS ANHYDROUS], for which the results for the Km at 1 h (in the data set on UGT1A4*1; in data set [1]; in the data set with UGT1A4*4) were 91 µM, 51.8 µM and 101 µM, respectively. For the same compound, the Drug metabolism entry is listed as “metabolite_detected” in data set [2], “metabolite_detected” in the data set with Liver microsome, “metabolite_not_detected” in [4] and “metabolite_detected” in data set [9]. For the same compound, the Vmax stood at 3.14 area/min/mg in data set [3]; 1.65 area/min/mg in data set [5]; 2.23 area/min/mg in data set [6]; 0.04 area/min/mg in [7]; 1.65 area/min/mg in data set [8].

Take “UDP-glucuronosyltransferase 1A4 (Homo sapiens; L48V)”: the Km in data set [10] was found to be 126 µM.

As for “UDP-glucuronosyltransferase 1A4 (Homo sapiens; P24T)”, the Michaelis constant (Km) in data set [11] is 114 µM.

Usually Km stands for the substrate concentration at which the rate is half of its maximum.
